Laboratory results taken from ChEMBL document CHEMBL4725345, “DFG-1 Residue Controls Inhibitor Binding Mode and Affinity, Providing a Basis for Rational Design of Kinase Inhibitor Selectivity” (J Med Chem, 2020).

Tests used:
[1] = target: Homeodomain-interacting protein kinase 2 (Homo sapiens, UniProt Q9H2X6); assay: Inhibition of human HIPK2 by radiometric assay
[2] = target: High affinity nerve growth factor receptor (Homo sapiens) (UniProt P04629); assay: Inhibition of human TrkA assessed as residual activity at 1 uM relative to control
Sequence of High affinity nerve growth factor receptor (Homo sapiens) (P04629 33-796 limits assumed): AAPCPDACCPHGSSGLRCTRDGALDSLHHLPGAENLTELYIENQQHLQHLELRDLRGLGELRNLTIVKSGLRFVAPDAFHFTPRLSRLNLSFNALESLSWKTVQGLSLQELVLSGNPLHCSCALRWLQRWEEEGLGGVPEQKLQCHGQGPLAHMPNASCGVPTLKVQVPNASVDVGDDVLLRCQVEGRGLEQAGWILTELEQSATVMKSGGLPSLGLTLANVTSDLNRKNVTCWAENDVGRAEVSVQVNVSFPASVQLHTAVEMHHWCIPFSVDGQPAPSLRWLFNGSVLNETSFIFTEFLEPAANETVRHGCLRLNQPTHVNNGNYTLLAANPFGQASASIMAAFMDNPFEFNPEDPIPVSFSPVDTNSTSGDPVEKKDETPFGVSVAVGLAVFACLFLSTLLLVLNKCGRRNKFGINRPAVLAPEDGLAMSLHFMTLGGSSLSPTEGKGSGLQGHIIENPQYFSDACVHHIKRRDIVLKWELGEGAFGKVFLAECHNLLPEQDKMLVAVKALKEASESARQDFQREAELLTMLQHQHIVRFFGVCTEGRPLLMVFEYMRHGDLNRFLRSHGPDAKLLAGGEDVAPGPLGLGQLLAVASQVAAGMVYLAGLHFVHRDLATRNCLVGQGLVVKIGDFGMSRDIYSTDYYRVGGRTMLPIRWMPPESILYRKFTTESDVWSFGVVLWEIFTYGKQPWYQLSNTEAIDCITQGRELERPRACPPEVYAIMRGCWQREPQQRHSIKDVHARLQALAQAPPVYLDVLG

[3] = target: Interleukin-1 receptor-associated kinase 4 (Homo sapiens) (UniProt Q9NWZ3); assay: Inhibition of human IRAK4 assessed as residual activity at 1 uM relative to control
[4] = target: Homeodomain-interacting protein kinase 3 (Homo sapiens, UniProt Q9H422); assay: Inhibition of human HIPK3 by radiometric assay
[5] = target: T1, Dual specificity protein kinase CLK4 (Homo sapiens, UniProt Q9HAZ1); assay: Inhibition of human CLK4 by radiometric assay
Target sequence in this assay (Q9HAZ1 whole entry): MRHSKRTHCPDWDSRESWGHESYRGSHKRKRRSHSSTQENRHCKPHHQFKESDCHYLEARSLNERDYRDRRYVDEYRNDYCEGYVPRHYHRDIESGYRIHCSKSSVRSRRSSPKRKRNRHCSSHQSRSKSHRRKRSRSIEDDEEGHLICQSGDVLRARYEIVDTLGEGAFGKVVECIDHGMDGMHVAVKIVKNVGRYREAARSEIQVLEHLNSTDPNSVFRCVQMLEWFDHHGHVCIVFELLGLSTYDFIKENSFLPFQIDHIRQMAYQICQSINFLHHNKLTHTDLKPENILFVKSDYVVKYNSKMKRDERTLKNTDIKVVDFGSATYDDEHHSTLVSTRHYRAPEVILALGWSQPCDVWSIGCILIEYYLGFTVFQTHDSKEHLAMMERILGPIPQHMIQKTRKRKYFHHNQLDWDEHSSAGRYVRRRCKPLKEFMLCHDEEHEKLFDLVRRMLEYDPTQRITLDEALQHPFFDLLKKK

[6] = target: Dual specificity tyrosine-phosphorylation-regulated kinase 2 (Homo sapiens, UniProt Q92630); assay: Inhibition of human DYRK2 by radiometric assay
[7] = target: T2, Serine/threonine-protein kinase haspin (Homo sapiens) (UniProt Q8TF76); assay: Inhibition of human Haspin assessed as residual activity at 1 uM relative to control
T2 sequence (whole entry): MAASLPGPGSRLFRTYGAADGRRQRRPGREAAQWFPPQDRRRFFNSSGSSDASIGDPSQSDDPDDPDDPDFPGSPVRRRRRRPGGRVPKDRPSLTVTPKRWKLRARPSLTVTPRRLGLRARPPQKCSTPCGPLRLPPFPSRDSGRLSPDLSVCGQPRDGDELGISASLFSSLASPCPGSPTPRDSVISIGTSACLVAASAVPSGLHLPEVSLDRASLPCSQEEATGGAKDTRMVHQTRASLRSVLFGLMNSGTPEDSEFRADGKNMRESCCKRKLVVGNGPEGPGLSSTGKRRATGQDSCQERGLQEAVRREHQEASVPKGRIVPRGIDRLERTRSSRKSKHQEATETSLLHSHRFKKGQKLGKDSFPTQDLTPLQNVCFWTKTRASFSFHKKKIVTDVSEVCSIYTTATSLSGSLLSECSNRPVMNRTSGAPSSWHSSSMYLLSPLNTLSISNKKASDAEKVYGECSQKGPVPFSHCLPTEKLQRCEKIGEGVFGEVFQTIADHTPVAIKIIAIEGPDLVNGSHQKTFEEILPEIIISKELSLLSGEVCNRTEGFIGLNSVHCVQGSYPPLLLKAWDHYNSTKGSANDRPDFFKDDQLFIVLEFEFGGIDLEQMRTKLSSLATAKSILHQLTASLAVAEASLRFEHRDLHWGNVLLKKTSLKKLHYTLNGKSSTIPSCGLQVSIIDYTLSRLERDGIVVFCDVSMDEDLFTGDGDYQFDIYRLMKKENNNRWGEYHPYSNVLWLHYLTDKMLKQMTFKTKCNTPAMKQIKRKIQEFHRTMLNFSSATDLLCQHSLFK

[8] = target: Glycogen synthase kinase-3 beta (Homo sapiens) (UniProt P49841); assay: Inhibition of human GSK3B assessed as residual activity at 1 uM relative to control
Sequence of Glycogen synthase kinase-3 beta (Homo sapiens) (P49841 whole entry, looked up): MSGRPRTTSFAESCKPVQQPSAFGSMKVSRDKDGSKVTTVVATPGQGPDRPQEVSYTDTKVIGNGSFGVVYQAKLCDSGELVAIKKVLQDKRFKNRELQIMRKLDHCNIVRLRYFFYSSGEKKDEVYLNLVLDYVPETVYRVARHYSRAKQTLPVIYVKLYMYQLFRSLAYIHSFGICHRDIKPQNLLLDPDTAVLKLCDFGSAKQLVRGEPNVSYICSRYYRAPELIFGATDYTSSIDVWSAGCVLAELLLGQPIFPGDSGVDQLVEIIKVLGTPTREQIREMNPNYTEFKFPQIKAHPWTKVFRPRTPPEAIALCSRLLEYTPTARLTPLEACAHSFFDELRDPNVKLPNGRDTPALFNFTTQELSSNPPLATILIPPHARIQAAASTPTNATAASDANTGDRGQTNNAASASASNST

[9] = target: T3, Dual specificity tyrosine-phosphorylation-regulated kinase 1A (Homo sapiens, UniProt Q13627); assay: Inhibition of DYRK1A (unknown origin) by radiometric assay
[10] = target: Homeodomain-interacting protein kinase 1 (Homo sapiens, UniProt Q86Z02); assay: Inhibition of human HIPK1 by radiometric assay
[11] = species on record: Homo sapiens; assay: Selectivity ratio of Ki for CLK1 V324A mutant (unknown origin) expressed in HEK293 cells to Ki for wild type CLK1 (unknown origin); type: cell-based
Outline: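 Full-length CLK1 wild type and V324A, NanoLuc-fused (N-terminal for WT, C-terminal for mutant), transfected into HEK293T cells and expressed for 20 h at 37 °C, 5% CO2. Cells in Opti-MEM were incubated 2 h with serially varied inhibitor plus 1 μM Tracer K5. BRET was read at 450/610 nm, and mBU was fitted to give IC50. […] Biological duplicates; mutant/WT Ki ratio.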

[12] = Inhibition of CLK1 V324A mutant (unknown origin) expressed in HEK293 cells incubated for 2 hrs followed by NanoBRET NanoGlo Substrate addition by NanoBRET assay; type: cell-based, Homo sapiens
[13] = Inhibition of recombinant CLK3 A319V mutant (unknown origin) using Ac-ERMRPRKRQGSVdP(Sox)G-NH2 as substrate after 5 mins by Omnia Kinase Assay; parameters: species or system Homo sapiens
[14] = target: Dual specificity protein kinase CLK2 (Homo sapiens) (UniProt P49760); details: dose 10.0 µM, time 10.0 min
Sequence of Dual specificity protein kinase CLK2 (Homo sapiens) (P49760 whole entry, looked up): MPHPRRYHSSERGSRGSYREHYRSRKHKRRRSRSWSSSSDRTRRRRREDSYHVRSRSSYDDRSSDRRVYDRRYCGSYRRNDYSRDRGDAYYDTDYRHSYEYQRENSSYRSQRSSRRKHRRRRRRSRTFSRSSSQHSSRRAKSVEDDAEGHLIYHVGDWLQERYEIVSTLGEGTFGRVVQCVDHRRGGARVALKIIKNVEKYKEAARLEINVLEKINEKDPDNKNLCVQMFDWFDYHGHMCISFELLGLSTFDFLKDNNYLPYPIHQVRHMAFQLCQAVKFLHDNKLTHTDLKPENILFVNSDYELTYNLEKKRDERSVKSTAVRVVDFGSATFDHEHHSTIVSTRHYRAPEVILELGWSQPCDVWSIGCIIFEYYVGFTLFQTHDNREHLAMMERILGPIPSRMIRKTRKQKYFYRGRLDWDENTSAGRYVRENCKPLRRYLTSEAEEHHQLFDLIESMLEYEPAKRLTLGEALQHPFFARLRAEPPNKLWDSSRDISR

[15] = target: Tyrosine-protein kinase Fes/Fps (Homo sapiens) (UniProt P07332); assay: Binding affinity to FES (unknown origin) assessed as change in melting temperature at 10 uM incubated for 10 mins using SYPRO orange dye by RT-PCR-based fluorescence assay
Sequence of Tyrosine-protein kinase Fes/Fps (Homo sapiens) (P07332 whole entry, the tested form may be a part): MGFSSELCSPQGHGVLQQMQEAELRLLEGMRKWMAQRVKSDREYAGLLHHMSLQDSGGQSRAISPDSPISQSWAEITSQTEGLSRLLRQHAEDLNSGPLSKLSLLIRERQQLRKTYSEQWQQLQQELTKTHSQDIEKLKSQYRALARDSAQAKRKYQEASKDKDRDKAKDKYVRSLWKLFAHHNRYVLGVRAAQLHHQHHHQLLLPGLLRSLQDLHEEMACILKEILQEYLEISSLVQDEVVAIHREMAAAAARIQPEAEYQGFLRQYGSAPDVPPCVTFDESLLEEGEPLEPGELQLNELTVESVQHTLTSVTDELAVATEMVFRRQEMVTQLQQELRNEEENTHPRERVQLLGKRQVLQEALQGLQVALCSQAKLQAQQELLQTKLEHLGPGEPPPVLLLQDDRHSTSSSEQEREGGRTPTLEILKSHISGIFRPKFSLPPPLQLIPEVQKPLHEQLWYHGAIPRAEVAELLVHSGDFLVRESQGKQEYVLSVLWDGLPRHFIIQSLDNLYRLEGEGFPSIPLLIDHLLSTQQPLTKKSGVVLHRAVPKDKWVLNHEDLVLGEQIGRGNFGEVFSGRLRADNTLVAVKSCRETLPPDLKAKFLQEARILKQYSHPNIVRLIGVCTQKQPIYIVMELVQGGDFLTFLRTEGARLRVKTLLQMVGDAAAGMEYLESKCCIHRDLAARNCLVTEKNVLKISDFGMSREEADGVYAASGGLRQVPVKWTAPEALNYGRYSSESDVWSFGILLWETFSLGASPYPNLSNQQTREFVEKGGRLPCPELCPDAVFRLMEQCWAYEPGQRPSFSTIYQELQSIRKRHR
Outline: (§1)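 Recombinant kinase domain at 2 μM in 10 mM HEPES pH 7.5, 500 mM NaCl, mixed with 10 μM inhibitor for 10 min at room temperature; SYPRO orange added at 1:1000; temperature-dependent unfolding fluorescence read on a real-time PCR instrument; Tm shift derived by a previously described method.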

[16] = target: Serine/threonine-protein kinase 17A (Homo sapiens) (UniProt Q9UEE5); assay: Binding affinity to DRAK1 (unknown origin) assessed as change in melting temperature at 10 uM incubated for 10 mins using SYPRO orange dye by RT-PCR-based fluorescence assay; outline: as §1
Sequence of Serine/threonine-protein kinase 17A (Homo sapiens) (Q9UEE5 whole entry): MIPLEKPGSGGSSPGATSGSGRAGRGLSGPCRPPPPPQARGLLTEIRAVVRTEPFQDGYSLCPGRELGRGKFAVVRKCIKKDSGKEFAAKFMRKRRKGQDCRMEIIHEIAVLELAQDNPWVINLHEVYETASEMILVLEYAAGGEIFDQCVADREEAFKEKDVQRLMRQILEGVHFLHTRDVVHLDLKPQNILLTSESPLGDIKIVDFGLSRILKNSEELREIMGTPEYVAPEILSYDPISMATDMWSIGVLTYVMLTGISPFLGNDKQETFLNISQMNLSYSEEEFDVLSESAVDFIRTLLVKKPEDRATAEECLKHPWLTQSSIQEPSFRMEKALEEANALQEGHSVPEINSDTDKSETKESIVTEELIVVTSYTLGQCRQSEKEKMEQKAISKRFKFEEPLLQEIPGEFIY

[17] = target: cAMP-dependent protein kinase catalytic subunit PRKX (Homo sapiens) (UniProt P51817); assay: Binding affinity to PRKX (unknown origin) assessed as change in melting temperature at 10 uM incubated for 10 mins using SYPRO orange dye by RT-PCR-based fluorescence assay; outline: as §1
[18] = target: T4, Dual specificity protein kinase CLK3 (Homo sapiens, UniProt P49761); details: dose 10.0 µM, time 10.0 min
Target sequence in this assay (P49761 whole entry, looked up): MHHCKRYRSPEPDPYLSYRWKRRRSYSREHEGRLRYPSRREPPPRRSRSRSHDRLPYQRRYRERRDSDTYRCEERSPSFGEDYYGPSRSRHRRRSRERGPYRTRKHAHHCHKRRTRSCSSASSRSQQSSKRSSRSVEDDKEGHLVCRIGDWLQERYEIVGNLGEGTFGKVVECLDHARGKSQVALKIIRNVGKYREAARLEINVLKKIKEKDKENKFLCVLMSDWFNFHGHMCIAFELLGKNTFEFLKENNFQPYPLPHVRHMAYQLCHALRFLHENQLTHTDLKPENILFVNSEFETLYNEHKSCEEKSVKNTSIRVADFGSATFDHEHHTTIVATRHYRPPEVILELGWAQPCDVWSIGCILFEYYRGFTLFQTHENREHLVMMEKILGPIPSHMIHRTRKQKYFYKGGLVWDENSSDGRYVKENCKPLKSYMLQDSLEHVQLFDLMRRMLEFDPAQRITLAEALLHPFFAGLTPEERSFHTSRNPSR

[19] = target: cGMP-dependent protein kinase 1 (Homo sapiens) (UniProt Q13976); details: dose 10.0 µM, time 10.0 min
[20] = target: T5, Dual specificity protein kinase CLK1 (Homo sapiens, UniProt P49759); assay: Inhibition of full length wild type CLK1 (unknown origin) expressed in HEK293 cells incubated for 2 hrs followed by NanoBRET NanoGlo Substrate addition by NanoBRET assay; type: cell-based
Target sequence in this assay (P49759 whole entry): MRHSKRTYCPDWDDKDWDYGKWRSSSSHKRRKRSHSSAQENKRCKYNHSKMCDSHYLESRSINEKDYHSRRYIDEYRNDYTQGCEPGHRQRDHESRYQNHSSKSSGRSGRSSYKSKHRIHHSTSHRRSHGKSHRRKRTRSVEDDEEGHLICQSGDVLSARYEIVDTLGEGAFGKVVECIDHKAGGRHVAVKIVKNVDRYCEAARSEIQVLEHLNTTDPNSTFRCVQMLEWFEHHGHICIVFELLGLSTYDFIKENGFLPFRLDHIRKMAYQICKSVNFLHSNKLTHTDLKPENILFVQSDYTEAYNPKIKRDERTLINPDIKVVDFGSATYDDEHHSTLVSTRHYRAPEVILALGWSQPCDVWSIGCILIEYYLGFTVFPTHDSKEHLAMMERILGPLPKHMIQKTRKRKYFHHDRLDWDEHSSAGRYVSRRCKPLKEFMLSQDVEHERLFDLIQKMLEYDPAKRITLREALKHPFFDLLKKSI

[21] = target: Serine/threonine-protein kinase 33 (Homo sapiens) (UniProt Q9BYT3); assay: Binding affinity to STK33 (unknown origin) assessed as change in melting temperature at 10 uM incubated for 10 mins using SYPRO orange dye by RT-PCR-based fluorescence assay; outline: as §1
[22] = target: T4, Dual specificity protein kinase CLK3; assay: Inhibition of recombinant CLK3 (unknown origin) using Ac-ERMRPRKRQGSVdP(Sox)G-NH2 as substrate after 5 mins by Omnia Kinase Assay
Target sequence in this assay (P49761 whole entry): as the sequence (P49761 whole entry, looked up) above

[23] = target: T2, Serine/threonine-protein kinase haspin (Homo sapiens); assay: Binding affinity to haspin (unknown origin) assessed as change in melting temperature at 10 uM incubated for 10 mins using SYPRO orange dye by RT-PCR-based fluorescence assay; outline: as §1
[24] = target: Casein kinase II subunit alpha' (Homo sapiens) (UniProt P19784); assay: Binding affinity to CK2A2 (unknown origin) assessed as change in melting temperature at 10 uM incubated for 10 mins using SYPRO orange dye by RT-PCR-based fluorescence assay; outline: as §1
[25] = target: T1, Dual specificity protein kinase CLK4; details: dose 10.0 µM, time 10.0 min
Target sequence in this assay (Q9HAZ1 whole entry, looked up): as the sequence (Q9HAZ1 whole entry) above

[26] = target: Casein kinase I isoform epsilon (Homo sapiens) (UniProt P49674); assay: Binding affinity to CSNK1E (unknown origin) assessed as change in melting temperature at 10 uM incubated for 10 mins using SYPRO orange dye by RT-PCR-based fluorescence assay; outline: as §1
[27] = target: Serine/threonine-protein kinase pim-3 (Homo sapiens) (UniProt Q86V86); assay: Binding affinity to PIM3 (unknown origin) assessed as change in melting temperature at 10 uM incubated for 10 mins using SYPRO orange dye by RT-PCR-based fluorescence assay; outline: as §1
[28] = target: T5, Dual specificity protein kinase CLK1; details: dose 10.0 µM, time 10.0 min
Target sequence in this assay (P49759 whole entry, looked up): as the sequence (P49759 whole entry) above

[29] = target: Serine/threonine-protein kinase pim-1 (Homo sapiens) (UniProt P11309); assay: Binding affinity to PIM1 (unknown origin) assessed as change in melting temperature at 10 uM incubated for 10 mins using SYPRO orange dye by RT-PCR-based fluorescence assay
[30] = target: T3, Dual specificity tyrosine-phosphorylation-regulated kinase 1A; details: dose 10.0 µM, time 10.0 min
[31] = target: T6, Dual specificity tyrosine-phosphorylation-regulated kinase 2 (Homo sapiens) (UniProt Q92630); assay: Binding affinity to DYRK2 (unknown origin) assessed as change in melting temperature at 10 uM incubated for 10 mins using SYPRO orange dye by RT-PCR-based fluorescence assay; outline: as §1
T6 sequence (whole entry): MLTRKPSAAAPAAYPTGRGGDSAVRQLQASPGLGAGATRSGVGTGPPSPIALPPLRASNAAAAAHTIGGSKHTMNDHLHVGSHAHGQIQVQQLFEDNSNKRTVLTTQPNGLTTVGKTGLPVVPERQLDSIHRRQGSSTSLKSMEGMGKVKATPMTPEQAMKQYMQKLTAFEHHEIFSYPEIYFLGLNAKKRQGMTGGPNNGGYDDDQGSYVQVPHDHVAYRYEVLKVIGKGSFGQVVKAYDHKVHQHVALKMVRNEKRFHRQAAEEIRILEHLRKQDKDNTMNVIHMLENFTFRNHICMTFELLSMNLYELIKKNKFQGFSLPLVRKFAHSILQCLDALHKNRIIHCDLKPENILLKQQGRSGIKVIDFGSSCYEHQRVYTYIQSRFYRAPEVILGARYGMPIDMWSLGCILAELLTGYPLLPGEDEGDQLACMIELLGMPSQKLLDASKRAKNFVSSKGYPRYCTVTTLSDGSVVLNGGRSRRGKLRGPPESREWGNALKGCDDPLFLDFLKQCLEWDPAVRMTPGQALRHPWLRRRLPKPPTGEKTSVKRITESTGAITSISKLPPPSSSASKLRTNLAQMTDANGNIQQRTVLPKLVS

[32] = species on record: Homo sapiens; assay: Binding affinity to CLK1 V324A mutant (unknown origin) assessed as change in melting temperature at 10 uM incubated for 10 mins using SYPRO orange dye by RT-PCR-based fluorescence assay; outline: as §1
[33] = species on record: Homo sapiens; assay: Binding affinity to CLK3 A319V mutant (unknown origin) assessed as change in melting temperature at 10 uM incubated for 10 mins using SYPRO orange dye by RT-PCR-based fluorescence assay; outline: as §1
[34] = target: Serine/threonine-protein kinase 17B (Homo sapiens) (UniProt O94768); assay: Binding affinity to DRAK2 (unknown origin) assessed as change in melting temperature at 10 uM incubated for 10 mins using SYPRO orange dye by RT-PCR-based fluorescence assay; outline: as §1

Cn1cc(-c2ccc3occ(-c4cccc(-c5ccncc5)c4)c3n2)cn1
IC50 [1]: 29 nM
Activity [2]: < 50%
Activity [3]: < 50%
IC50 [4]: 159 nM
IC50 [5]: 12 nM
IC50 [6]: 1310 nM
Activity [7]: < 50%
Activity [8]: < 50%
IC50 [9]: 213 nM
IC50 [10]: 187 nM

CCOC(=O)c1c(/C(C#N)=C/N)c2ccc(Cl)c(Cl)c2n1C
Ratio Ki [11]: 9

Cn1c2c(c3ccc(Cl)c(Cl)c31)C(C#N)C1(CCNCC1)NC2=O (stereo unspecified)
Ki [12]: 2810 nM
Ki [13]: 850 nM
Ratio Ki [11]: 20.6
ΔTm [14]: 3.5 °C
ΔTm [15]: > 4 °C
ΔTm [16]: > 4 °C
ΔTm [17]: > 4 °C
ΔTm [18]: 1.4 °C
ΔTm [19]: > 6 °C
Ki [20]: 140 nM
ΔTm [21]: > 4 °C
Ki [22]: 26900 nM
ΔTm [23]: > 4 °C
ΔTm [24]: > 4 °C
ΔTm [25]: > 4 °C

CCN1/C(=C\C(C)=O)Sc2ccc(OC)cc21
Ki [13]: 320 nM
ΔTm [14]: > 4 °C
ΔTm [26]: > 4 °C
ΔTm [27]: > 4 °C
ΔTm [18]: 3 °C
ΔTm [28]: > 6 °C
ΔTm [29]: > 4 °C
ΔTm [30]: > 6 °C
ΔTm [25]: > 6 °C
ΔTm [31]: > 6 °C

COC(=N)c1nc2ccc3ncnc(Nc4ccc(OC)cc4F)c3c2s1
ΔTm [32]: 3.8 °C
ΔTm [14]: 7 °C
ΔTm [18]: 3.4 °C
ΔTm [28]: 10.3 °C
ΔTm [33]: 9.2 °C
ΔTm [25]: 9.6 °C

O=C1NCc2ccc3c(-c4cccc(Cl)c4)c[nH]c3c21
ΔTm [14]: 4.9 °C
ΔTm [18]: 2.3 °C
ΔTm [28]: 9.8 °C
ΔTm [25]: 10.1 °C

Cn1cc(-c2ccc3occ(-c4cccc(Oc5ccccc5)c4)c3n2)cn1
ΔTm [14]: 8.3 °C
ΔTm [18]: 4.8 °C
ΔTm [28]: 12.3 °C

Nc1nccc(-c2ccc3noc(-c4ccc(Cl)cc4)c3c2)n1
ΔTm [34]: > 6 °C
ΔTm [14]: > 6 °C
ΔTm [27]: > 4 °C
ΔTm [28]: > 6 °C
ΔTm [31]: > 6 °C

CCOc1ccc2c(-c3ccnc(Nc4cc(OC)cc(C(F)(F)F)c4)n3)cnn2n1
ΔTm [32]: 2.5 °C
Ratio Ki [11]: 9
ΔTm [14]: 8.4 °C
ΔTm [18]: 2 °C
ΔTm [28]: 9 °C
ΔTm [33]: 5.5 °C
ΔTm [25]: 9 °C
